Measurements published in ChEMBL document CHEMBL3774374, “The Effect of Small Molecules on Sterol Homeostasis: Measuring 7-Dehydrocholesterol in Dhcr7-Deficient Neuro2a Cells and Human Fibroblasts” (J Med Chem, 2016).
Active and inactive are the calls of the source. The calls are words filed in the database; no cut-off is given here.

Assays:
N2a = assay: Increase in lanosterol levels in Dhcr7-deficient mouse Neuro2a cells at 1 uM by LC-MS analysis; type: functional, cell-based
Summary of the method: (§1)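 Dhcr7-deficient Neuro2a cells (13000/well, 0.5% FBS medium) on predeposited compound, 24 h at 37 °C. Hoechst-stained and imaged to count cells. Lysed in methanol containing isotope-labelled sterol standards, derivatized with PTAD 20 min at RT, then isocratic C18 UPLC-MS/SRM. Remaining extract silylated with BSTFA for GC-MS, quantified against d7-cholesterol. Follow-up runs in triplicate.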

Fibroblast [1] = assay: Increase in lanosterol levels in human SLOS fibroblasts at 1 uM by LC-MS/GC-MS analysis; type: functional, cell-based
Summary of the method: (§2)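 SLOS patient skin fibroblasts (passage 8–20) grown in 96-well plates in delipidated serum with compound for 5 days; three different SLOS lines. Sterols quantified by PTAD-derivatized UPLC-MS plus GC-MS; 7-DHC expressed as percentage of untreated cells.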

[2] = biological target: T1, 3-beta-hydroxysteroid-Delta(8),Delta(7)-isomerase (Mus musculus) (UniProt P70245); assay: Inhibition of delta 8-7 isomerase in Dhcr7-deficient mouse Neuro2a cells assessed as decrease in cholesterol levels at 1 uM by LC-MS/GC-MS analysis; type: cell-based
T1 sequence (whole entry): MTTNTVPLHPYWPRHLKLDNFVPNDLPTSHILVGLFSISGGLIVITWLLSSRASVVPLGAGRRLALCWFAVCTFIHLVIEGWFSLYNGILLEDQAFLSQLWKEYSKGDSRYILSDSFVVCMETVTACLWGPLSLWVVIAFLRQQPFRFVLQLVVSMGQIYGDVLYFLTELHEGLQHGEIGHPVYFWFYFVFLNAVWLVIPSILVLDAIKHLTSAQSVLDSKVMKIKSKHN
Summary of the method: (§3)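 Follow-up (verification) assay in 96-well plates, run as the 384-well screen, in triplicate, at varying compound concentrations. Cells counted by Hoechst imaging, washed with PBS, then lysed in MeOH with BHT/TPP and isotope standards (d7-Chol, d7-7-DHC, 13C3-Des, 13C3-Lan). Sterols derivatised with PTAD for 20 min at RT and quantified by C18 UPLC-MS (SRM). Remaining sample silylated with BSTFA and run on GC-MS, quantified against d7-Chol.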

[3] = biological target: T2, Delta(24)-sterol reductase (Mus musculus) (UniProt Q8VCH6); assay: Inhibition of DR24 in Dhcr7-deficient mouse Neuro2a cells assessed as decrease in 7-DHC levels at 1 uM by LC-MS/GC-MS analysis; type: cell-based; summary of the method: as §1
T2 sequence (whole entry): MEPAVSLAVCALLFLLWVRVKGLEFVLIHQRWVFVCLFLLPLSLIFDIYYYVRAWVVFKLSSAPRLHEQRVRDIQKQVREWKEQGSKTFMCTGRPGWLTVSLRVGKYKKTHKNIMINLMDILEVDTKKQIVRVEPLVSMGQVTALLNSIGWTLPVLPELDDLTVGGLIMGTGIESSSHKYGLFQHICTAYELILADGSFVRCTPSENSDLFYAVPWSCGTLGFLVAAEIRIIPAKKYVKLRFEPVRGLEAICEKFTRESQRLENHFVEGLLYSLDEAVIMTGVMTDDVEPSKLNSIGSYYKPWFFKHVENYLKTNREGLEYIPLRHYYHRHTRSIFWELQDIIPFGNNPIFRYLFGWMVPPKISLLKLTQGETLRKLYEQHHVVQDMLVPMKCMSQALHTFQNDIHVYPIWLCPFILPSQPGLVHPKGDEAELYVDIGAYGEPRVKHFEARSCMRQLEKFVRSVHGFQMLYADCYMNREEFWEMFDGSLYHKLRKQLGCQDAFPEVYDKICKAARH

[4] = biological target: T1, 3-beta-hydroxysteroid-Delta(8),Delta(7)-isomerase (Mus musculus); assay: Inhibition of delta 8-7 isomerase in Dhcr7-deficient mouse Neuro2a cells assessed as decrease in 7-DHC levels at 1 uM by LC-MS/GC-MS analysis; type: cell-based; summary of the method: as §1
[5] = Cytotoxicity against human SLOS fibroblasts at 5 uM after 5 days by Cell Titer assay; type: cell-based; conditions: fibroblast, 120 h
[6] = biological target: T1, 3-beta-hydroxysteroid-Delta(8),Delta(7)-isomerase (Mus musculus); assay: Inhibition of delta 8-7 isomerase in mouse Neuro2a cells assessed as decrease in 7-DHC levels at 1 uM by LC-MS/GC-MS analysis; type: cell-based
Summary of the method: (§4)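 Control Neuro2a cells (10000/well, 0.5% FBS) on compound, 24 h. Hoechst cell count, then methanol lysis with labelled standards (d7-7-DHC, 13C3-desmosterol, 13C3-lanosterol), PTAD derivatization 20 min at RT, UPLC-MS SRM. GC-MS of silylated extract for further sterols.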

Fibroblast [7] = assay: Decrease in cholesterol levels in human SLOS fibroblasts at 10 nM after 5 days by LC-MS/GC-MS analysis; type: functional, cell-based; summary of the method: as §2
[8] = biological target: T1, 3-beta-hydroxysteroid-Delta(8),Delta(7)-isomerase (Mus musculus); assay: Inhibition of delta 8-7 isomerase in Dhcr7-deficient mouse Neuro2a cells assessed as increase in zymosterol levels at 1 uM by LC-MS/GC-MS analysis; type: cell-based; summary of the method: as §3
[9] = biological target: 3-beta-hydroxysteroid-Delta(8),Delta(7)-isomerase (Homo sapiens) (UniProt Q15125); assay: Inhibition of delta 8-7 isomerase in human SLOS fibroblasts assessed as decrease in 7-DHC levels at 10 nM after 5 days by LC-MS/GC-MS analysis; summary of the method: as §2
[10] = biological target: T1, 3-beta-hydroxysteroid-Delta(8),Delta(7)-isomerase (Mus musculus); assay: Inhibition of delta 8-7 isomerase in Dhcr7-deficient mouse Neuro2a cells assessed as increase in zymostenol levels at 1 uM by LC-MS/GC-MS analysis; type: cell-based; summary of the method: as §3
[11] = biological target: T3, Delta(24)-sterol reductase (Homo sapiens) (UniProt Q15392); assay: Inhibition of DR24 in human SLOS fibroblasts assessed as decrease in 7-DHC levels at 10 nM after 5 days by LC-MS/GC-MS analysis; summary of the method: as §2
T3 sequence (whole entry): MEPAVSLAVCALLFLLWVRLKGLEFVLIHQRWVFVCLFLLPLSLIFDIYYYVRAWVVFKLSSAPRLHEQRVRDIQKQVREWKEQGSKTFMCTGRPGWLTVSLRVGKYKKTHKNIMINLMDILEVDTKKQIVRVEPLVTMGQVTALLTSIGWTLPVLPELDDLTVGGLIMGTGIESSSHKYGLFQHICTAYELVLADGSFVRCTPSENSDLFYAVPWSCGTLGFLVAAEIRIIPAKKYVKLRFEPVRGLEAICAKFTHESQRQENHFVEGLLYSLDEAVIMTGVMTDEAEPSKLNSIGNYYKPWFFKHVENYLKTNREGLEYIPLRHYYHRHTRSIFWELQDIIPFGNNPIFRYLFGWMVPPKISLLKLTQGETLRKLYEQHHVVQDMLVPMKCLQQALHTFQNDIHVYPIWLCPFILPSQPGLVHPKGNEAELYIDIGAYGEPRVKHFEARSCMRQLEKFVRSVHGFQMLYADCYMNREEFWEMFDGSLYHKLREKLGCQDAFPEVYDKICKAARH

[12] = biological target: T2, Delta(24)-sterol reductase (Mus musculus); assay: Inhibition of DR24 in mouse Neuro2a cells assessed as decrease in 7-DHC levels at 1 uM by LC-MS/GC-MS analysis; type: cell-based; summary of the method: as §4
[13] = biological target: T4, Lanosterol 14-alpha demethylase (Mus musculus, UniProt Q8K0C4); assay: Inhibition of 14 alpha demethylase in Dhcr7-deficient mouse Neuro2a cells assessed as decrease in desmosterol levels at 1 uM by LC-MS/GC-MS analysis; type: cell-based; summary of the method: as §1
T4 sequence (Q8K0C4 whole entry): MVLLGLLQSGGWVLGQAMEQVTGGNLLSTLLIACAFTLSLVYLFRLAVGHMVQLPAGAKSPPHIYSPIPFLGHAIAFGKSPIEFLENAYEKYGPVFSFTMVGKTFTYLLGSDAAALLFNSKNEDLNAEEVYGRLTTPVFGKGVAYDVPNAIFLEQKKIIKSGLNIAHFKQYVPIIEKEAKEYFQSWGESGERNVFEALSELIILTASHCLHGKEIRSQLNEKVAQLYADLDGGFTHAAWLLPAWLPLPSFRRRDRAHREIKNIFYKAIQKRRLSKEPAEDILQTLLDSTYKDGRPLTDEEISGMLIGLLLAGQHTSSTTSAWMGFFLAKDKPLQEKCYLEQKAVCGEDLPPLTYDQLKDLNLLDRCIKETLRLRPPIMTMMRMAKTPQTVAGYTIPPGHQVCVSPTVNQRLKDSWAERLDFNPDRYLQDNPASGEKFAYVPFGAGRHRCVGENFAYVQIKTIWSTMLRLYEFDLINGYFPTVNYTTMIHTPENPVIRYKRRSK

[14] = biological target: T4, Lanosterol 14-alpha demethylase; assay: Inhibition of 14 alpha demethylase in Dhcr7-deficient mouse Neuro2a cells assessed as increase in lanosterol levels at 1 uM by LC-MS/GC-MS analysis; type: cell-based; summary of the method: as §1
[15] = Antiproliferative activity against Dhcr7-deficient mouse Neuro2a cells at 500 nM; type: cell-based; conditions: n2a, 0.5 µM
Summary of the method: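 Dhcr7-deficient Neuro2a cells treated with compound; proliferation followed by Hoechst nuclear staining and automated microscope imaging with cell counts per well.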

[16] = biological target: T4, Lanosterol 14-alpha demethylase; assay: Inhibition of 14 alpha demethylase in Dhcr7-deficient mouse Neuro2a cells assessed as decrease in 7-DHC levels at 1 uM by LC-MS/GC-MS analysis; type: cell-based; summary of the method: as §1
[17] = biological target: T4, Lanosterol 14-alpha demethylase; assay: Inhibition of 14 alpha demethylase in Dhcr7-deficient mouse Neuro2a cells assessed as increase in cholesterol levels at 1 uM by LC-MS/GC-MS analysis; type: cell-based; summary of the method: as §1
[18] = biological target: T2, Delta(24)-sterol reductase (Mus musculus); assay: Inhibition of C-24 reductase in Dhcr7-deficient mouse Neuro2a cells assessed as increase in zymosterol levels at 1 uM by LC-MS/GC-MS analysis; type: cell-based; summary of the method: as §1
[19] = biological target: T2, Delta(24)-sterol reductase (Mus musculus); assay: Inhibition of C-24 reductase in Dhcr7-deficient mouse Neuro2a cells assessed as increase in desmosterol levels at 1 uM by LC-MS/GC-MS analysis; type: cell-based; summary of the method: as §1
[20] = biological target: T2, Delta(24)-sterol reductase (Mus musculus); assay: Inhibition of Dhcr24 in Dhcr7-deficient mouse Neuro2a cells assessed as increase in 7-dehydrodesmosterol levels at 1 uM by LC-MS/GC-MS analysis; type: cell-based; summary of the method: as §1

Chain of 3-beta-hydroxysteroid-Delta(8),Delta(7)-isomerase (Homo sapiens) (Q15125 whole entry): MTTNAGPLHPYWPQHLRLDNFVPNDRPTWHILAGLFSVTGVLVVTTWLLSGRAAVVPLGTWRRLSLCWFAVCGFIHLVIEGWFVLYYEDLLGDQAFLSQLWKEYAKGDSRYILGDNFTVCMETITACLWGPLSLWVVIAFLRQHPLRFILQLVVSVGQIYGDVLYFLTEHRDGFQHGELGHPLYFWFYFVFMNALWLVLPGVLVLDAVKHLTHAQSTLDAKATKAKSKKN

| SMILES | inhibition [3] | inhibition [4] | Activity [5] | Activity (decrease in 7-DHC levels) [6] | Activity (Fibroblast [7]) | inhibition [9] | inhibition [11] | Decrease in 7-DHC levels (active/inactive call) [12] | inhibition [19] | also measured |
| --- | --- | --- | --- | --- | --- | --- | --- | --- | --- | --- |
| CC(=O)O[C@@]1(C(C)=O)CC[C@H]2[C@H]3C=C(C)C4=CC(=O)CC[C@]4(C)[C@H]3CC[C@@]21C |  |  |  |  |  |  |  |  |  | Activity (N2a): Active; Activity (Fibroblast [1]): Active |
| CC/C(=C(\c1ccccc1)c1ccc(OCCN(C)C)cc1)c1ccccc1 [TAMOXIFEN] | Active | Active | Toxic | Active | inactive | Active | Active | Active |  | inhibition [2]: Active; inhibition [8]: Active; inhibition [10]: Active |
| Oc1c(Cl)cc(Cl)c2cccnc12 [CHLOROXINE] |  |  |  |  |  |  |  |  |  | inhibition (INH) [13]: Active; inhibition (INH) [14]: Active; Activity [15]: Toxic; inhibition (INH) [16]: Active; inhibition (INH) [17]: Active |
| O=C(c1ccc(OCCN2CCCCC2)cc1)c1c(-c2ccc(O)cc2)sc2cc(O)ccc12 [RALOXIFENE] | Active | Active | Toxic | Active | inactive | Active | Active | Active | Active | inhibition [18]: Active |
| COc1ccc2c(c1)OC(C)(C)[C@@H](c1ccccc1)[C@@H]2c1ccc(OCCN2CCCC2)cc1 [LEVORMELOXIFENE] | Active | Active | Toxic |  | inactive | Active | Active |  | Active | inhibition [20]: Active |
